Assay results reported in ChEMBL document CHEMBL1240522, “Effect of goniothalamin on the development of Ehrlich solid tumor in mice” (Bioorg Med Chem, 2010).
Calls of active or inactive are those of the source. The rule behind the calls is not given here.

Experiments:
UACC-62 = experiment: Cytotoxicity against human UACC62 cells after 48 hrs by sulforhodamine B assay; format: functional; conditions: UACC-62, 48 h
Method in brief: (§1)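 Cells grown in RPMI 1640 with 5% FBS at 37 °C, 5% CO2, with penicillin/streptomycin. Treated for 48 h with compound in DMSO/RPMI at […]. Fixed with 50% trichloroacetic acid, protein stained with sulforhodamine B and read at 540 nm. TGI (total growth inhibition) obtained by non-linear regression of the concentration–response curves.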

MCF7 = experiment: Cytotoxicity against human MCF7 cells after 48 hrs by sulforhodamine B assay; format: functional; conditions: MCF7, 48 h; method in brief: as §1
[1] = Cytotoxicity against human NCI-ADR-RES cells after 48 hrs by sulforhodamine B assay; format: functional; method in brief: as §1
786-0 = experiment: Cytotoxicity against human 786-0 cells after 48 hrs by sulforhodamine B assay; format: functional; conditions: 786-0, 48 h; method in brief: as §1
NCI-H460 = experiment: Cytotoxicity against human NCI-H460 cells after 48 hrs by sulforhodamine B assay; format: functional; conditions: NCI-H460, 48 h; method in brief: as §1
[2] = Cytotoxicity against human PCO3 cells after 48 hrs by sulforhodamine B assay; format: functional; conditions: PCO3, 48 h; method in brief: as §1
OVCAR-3 = experiment: Cytotoxicity against human OVCAR-3 cells after 48 hrs by sulforhodamine B assay; format: functional; conditions: OVCAR-3, 48 h; method in brief: as §1
HT-29 = experiment: Cytotoxicity against human HT-29 cells after 48 hrs by sulforhodamine B assay; format: functional; conditions: HT-29, 48 h; method in brief: as §1
U-251 = experiment: Cytotoxicity against human U251 cells after 48 hrs by sulforhodamine B assay; format: functional; conditions: U-251, 48 h; method in brief: as §1
[3] = Antitumor activity against mouse EAC cells xenografted in BALB/C mouse assessed as inhibition of increase in tumor volume at 3 mg/kg, ip administered every 3 days measured on day 7 relative to control; format: functional; conditions: Ehrlich, route intraperitoneal
Method in brief: (§2)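 Ehrlich cells kept as ascites by weekly ip passage of 5 × 10^5 cells in mice. Balb/C mice (n = 8/group) inoculated with 2.5 × 10^6 cells into the right hind footpad. Dosed ip every third day from day 3, vehicle 0.9% saline. Tumour volume taken as plethysmometer paw volume minus basal, every third day to day 15. Reported as % inhibition vs vehicle ± SD; ANOVA.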

[4] = Antitumor activity against mouse EAC cells xenografted in BALB/C mouse assessed as inhibition of increase in tumor volume at 3 mg/kg, ip administered every 3 days measured on day 15 relative to control; format: functional; conditions: Ehrlich, route intraperitoneal; method in brief: as §2
[5] = Antitumor activity against mouse EAC cells xenografted in BALB/C mouse assessed as reduction of tumor weight at 3 mg/kg, ip administered every 3 days measured on day 15 relative to control; format: functional; conditions: Ehrlich, route intraperitoneal
Method in brief: (§3)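 Ehrlich footpad tumour model in Balb/C mice (n = 8/group, 2.5 × 10^6 cells) with ip dosing every third day from day 3 in 0.9% saline. Mice sacrificed on day 15 and both hind paws weighed. Relative tumour weight = (tumour paw − healthy paw weight)/body weight. Reported as % inhibition vs vehicle ± SD; ANOVA.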

Mus musculus [6] = experiment: Acute toxicity in BALB/C mouse assessed as reduction of body weight at up to 3 mg/kg, ip after 15 days; format: organism-based; parameters: dose 3 mg/kg, route intraperitoneal; conditions: in vivo, 360 h
Method in brief: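 Balb/C mice (n = 8/group) carrying Ehrlich footpad tumours, given ip doses every third day from day 3 (four treatments), vehicle 0.9% saline. Animals weighed and watched for toxicity throughout; body-weight loss recorded at the end of the experiment, day 15.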

Mus musculus [7] = experiment: Antiinflammatory activity in BALB/C mouse assessed as inhibition of carrageenan-induced paw edema at 5 mg/kg, ip administered 30 mins before carrageenan challenge measured before 24 hrs by plethysmometer; format: functional, organism-based; parameters: dose 5 mg/kg
Method in brief: (§4)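 Balb/C mice, n = 8/group. Right hind paw basal volume measured by plethysmometer. Single ip dose in 0.9% saline vehicle, then carrageenan 2.5% injected intraplantar into the right hind footpad 30 min later. Edema taken as measured minus basal volume at 1.5, 3.0, 4.5, 6.0, 24, 48 and 72 h. Expressed as % inhibition vs vehicle ± standard deviation; ANOVA.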

Mus musculus [8] = experiment: Antiinflammatory activity in ip dosed BALB/C mouse assessed as inhibition of carrageenan-induced paw edema administered 30 mins before carrageenan challenge measured after 24 hrs by plethysmometer; format: functional, organism-based; method in brief: as §4
[9] = Antitumor activity against mouse EAC cells xenografted in BALB/C mouse assessed as inhibition of tumor growth at 10 mg/kg, ip administered every 3 days measured on day 7 relative to control; format: functional; conditions: Ehrlich, route intraperitoneal
Method in brief: (§5)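 Ehrlich cells were kept as ascites by weekly peritoneal passage in mice. Balb/C mice (n = 8/group) received 2.5 × 10^6 cells in 60 µL into the right hind footpad. Dosing was intraperitoneal every third day from day 3, with saline 0.9% vehicle. Tumor volume was plethysmometer paw volume minus basal volume, read every third day to day 15, and reported as % inhibition versus vehicle ± SD.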

[10] = Antitumor activity against mouse EAC cells xenografted in BALB/C mouse assessed as inhibition of tumor growth at 10 mg/kg, ip administered every 3 days measured on day 15 relative to control; format: functional; conditions: Ehrlich, route intraperitoneal; method in brief: as §5
[11] = Antitumor activity against mouse EAC cells xenografted in BALB/C mouse assessed as reduction of tumor weight at 10 mg/kg, ip administered every 3 days measured on day 15 relative to control; format: functional; conditions: Ehrlich, route intraperitoneal
Method in brief: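 Ehrlich cells (2.5 × 10^6 in 60 µL) were injected into the right hind footpad of Balb/C mice (n = 8/group). Dosing was intraperitoneal every third day from day 3, with saline 0.9% vehicle. On day 15 both hind paws were removed and weighed. Relative tumor weight was (tumor paw − healthy paw weight)/body weight, reported as % inhibition versus vehicle ± SD.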

Mus musculus [12] = experiment: Acute toxicity in BALB/C mouse assessed as reduction of body weight at up to 10 mg/kg, ip after 15 days; format: organism-based; parameters: dose 10 mg/kg, route intraperitoneal; conditions: in vivo, 360 h
Method in brief: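 Body weight and toxicity signs were tracked in Balb/C mice (n = 8/group) carrying Ehrlich footpad tumors. Dosing was intraperitoneal every third day from day 3 after inoculation, four treatments in total, with saline 0.9% vehicle. Mice were weighed throughout until sacrifice on day 15.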

Mus musculus [13] = experiment: Acute toxicity in BALB/C mouse assessed as mortality at up to 300 mg/kg, ip after 4 hrs; format: organism-based; parameters: dose 300 mg/kg, route intraperitoneal; conditions: in vivo
Method in brief: (§6)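 Balb/C mice (20–35 g) dosed intraperitoneally at 50, 100 and 300 mg/kg. Observed for 4 h, then daily for 14 days, for body weight loss, locomotion, behaviour (agitation, lethargy), respiration, salivation, tearing eyes, cyanosis and mortality.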

Mus musculus [14] = experiment: Acute toxicity in BALB/C mouse assessed as mortality at up to 300 mg/kg, ip after 15 days; format: organism-based; parameters: dose 300 mg/kg, route intraperitoneal; conditions: in vivo, 360 h; method in brief: as §6
[15] = Antitumor activity against mouse EAC cells xenografted in BALB/C mouse assessed as inhibition of increase in tumor volume at 50 mg/kg, ip administered every 3 days measured on day 15 relative to control; format: functional; conditions: Ehrlich, route intraperitoneal; method in brief: as §2
[16] = Antitumor activity against mouse EAC cells xenografted in BALB/C mouse assessed as inhibition of increase in tumor volume at 50 mg/kg, ip administered every 3 days measured on day 13 relative to control; format: functional; conditions: Ehrlich, route intraperitoneal; method in brief: as §2
[17] = Antitumor activity against mouse EAC cells xenografted in BALB/C mouse assessed as reduction of tumor weight at 50 mg/kg, ip administered every 3 days measured on day 15 relative to control; format: functional; conditions: Ehrlich, route intraperitoneal; method in brief: as §3
Mus musculus [18] = experiment: Acute toxicity in BALB/C mouse assessed as reduction of body weight at up to 50 mg/kg, ip after 15 days; format: organism-based; parameters: dose 50 mg/kg, route intraperitoneal; conditions: in vivo, 360 h; method in brief: as §6

For `COc1cccc2c1C(=O)c1c(O)c3c(c(O)c1C2=O)C[C@@](O)(C(=O)CO)C[C@@H]3O[C@H]1C[C@H](N)[C@H](O)[C@H](C)O1` [DOXORUBICIN], the TGI (UACC-62) was 0.32 µM, the TGI (MCF7) was 11 µM and the TGI [1] was 2.83 µM. It also gave a TGI (786-0) of 7.86 µM, a TGI (NCI-H460) of 2.37 µM and a TGI [2] of 4.03 µM. For the same molecule, the TGI (OVCAR-3) was 10.2 µM, the TGI (HT-29) was 16.4 µM and the TGI (U-251) was 1.42 µM. The inhibition in vivo at 3 mg/kg [3] was 42.7%, the inhibition in vivo at 3 mg/kg [4] was 34.7% and the inhibition in vivo at 3 mg/kg [5] was 28%. The Activity (Mus musculus [6]) was 2.5 g, the inhibition (Mus musculus [7]) was “Active” and the inhibition (Mus musculus [8]) was “Dose-dependent effect”.

Molecule `O=c1[nH]cc(F)c(=O)[nH]1` [FLUOROURACIL] has an inhibition in vivo at 10 mg/kg [9] of 41.7%, an inhibition in vivo at 10 mg/kg [10] of 57.6% and an inhibition in vivo at 10 mg/kg [11] of 46.1%. The Activity (Mus musculus [12]) was “Non-toxic”.

`O=C1C=CC[C@H](/C=C/c2ccccc2)O1` [GONIOTHALAMIN] showed a TGI (UACC-62) of 21.6 µM, a TGI (MCF7) of 21.7 µM and a TGI [1] of 1.2 µM. The TGI (786-0) was 18.6 µM, the TGI (NCI-H460) was 32.4 µM and the TGI [2] was 13.5 µM. The TGI (OVCAR-3) was 8.31 µM, the TGI (HT-29) was 22 µM and the TGI (U-251) was 13.4 µM. For the same molecule, the Activity (Mus musculus [13]) was “Non-toxic”, the Activity (Mus musculus [14]) was “Non-toxic” and the inhibition in vivo at 50 mg/kg [15] was 37.4%. For the same molecule, the inhibition in vivo at 50 mg/kg [16] was 21.9%, the inhibition in vivo at 50 mg/kg [17] was 25.3% and the Activity (Mus musculus [18]) was “Non-toxic”.
